Experimental data: ChEMBL document CHEMBL1817666, “Bicephalic amphiphile architecture affects antibacterial activity” (2011)
Active and inactive are the calls of the source. No cut-off for these calls is given here.

What was measured:
Type in all cases: functional
Pseudomonas aeruginosa [1] = assay: Antibacterial activity against 5 x 10^5 CFU/mL Pseudomonas aeruginosa Boston 41501 ATCC 27853 after 72 hrs by CLSI M07-A8 broth microdilution method
Procedure, shortened: (§1)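 Broth microdilution in Mueller-Hinton broth at 37 °C. Serially diluted compound added in triplicate wells, then overnight culture diluted to about 5 × 10⁶ cfu/mL inoculum, giving 5 × 10⁵ cfu/well. Inoculum checked by serial dilution and plating. Plates incubated 72 h at 37 °C. MIC is the lowest concentration with no growth visible by eye. At least 3 repeats per organism.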

Escherichia coli [2] = assay: Antibacterial activity against 5 x 10^5 CFU/mL Escherichia coli ATCC 25922 after 72 hrs by CLSI M07-A8 broth microdilution method; procedure, shortened: as §1
Enterococcus faecalis [3] = assay: Antibacterial activity against 5 x 10^5 CFU/mL Enterococcus faecalis ATCC 29212 after 72 hrs by CLSI M07-A8 broth microdilution method; procedure, shortened: as §1
Staphylococcus aureus [4] = assay: Antibacterial activity against 5 x 10^5 CFU/mL Staphylococcus aureus subsp. aureus ATCC 29213 after 72 hrs by CLSI M07-A8 broth microdilution method; procedure, shortened: as §1
Enterococcus faecalis [5] = assay: Antibacterial activity against 5 x 10^5 CFU/mL Enterococcus faecalis ATCC 29212 incubated for 72 hrs followed by growing of cells on trypticase soy agar plate for 24 hrs by CLSI M07-A8 broth microdilution method
Procedure, shortened: (§2)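 After the 72 h, 37 °C Mueller-Hinton microdilution (5 × 10⁵ cfu/well, triplicate wells), 100 µl from each triplicate set is plated on trypticase soy agar and incubated 24 h. MBC is the lowest concentration giving no colonies. At least 3 repeats per organism.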

Staphylococcus aureus [6] = assay: Antibacterial activity against 5 x 10^5 CFU/mL Staphylococcus aureus subsp. aureus ATCC 29213 incubated for 72 hrs followed by growing of cells on trypticase soy agar plate for 24 hrs by CLSI M07-A8 broth microdilution method; procedure, shortened: as §2
Escherichia coli [7] = assay: Antibacterial activity against 5 x 10^5 CFU/mL Escherichia coli ATCC 25922 incubated for 72 hrs followed by growing of cells on trypticase soy agar plate for 24 hrs by CLSI M07-A8 broth microdilution method; procedure, shortened: as §2
Pseudomonas aeruginosa [8] = assay: Antibacterial activity against 5 x 10^5 CFU/mL Pseudomonas aeruginosa Boston 41501 ATCC 27853 incubated for 72 hrs followed by growing of cells on trypticase soy agar plate for 24 hrs by CLSI M07-A8 broth microdilution method; procedure, shortened: as §2
Staphylococcus aureus [9] = assay: Antibacterial activity against 2.5 x 10^6 CFU/mL Staphylococcus aureus subsp. aureus ATCC 29213 assessed as time required for bacterial killing at 100 uM by microscopy based bacterial killing assay
Enterococcus faecalis [10] = assay: Antibacterial activity against 2.5 x 10^6 CFU/mL Enterococcus faecalis ATCC 29212 assessed as time required for bacterial killing at 100 uM by microscopy based bacterial killing assay
Escherichia coli [11] = assay: Antibacterial activity against 2.5 x 10^6 CFU/mL Escherichia coli ATCC 25922 assessed as time required for bacterial killing at 100 uM by microscopy based bacterial killing assay

Molecule | MIC (Pseudomonas aeruginosa [1]) [µM] | MIC (Escherichia coli [2]) [µM] | MIC (Enterococcus faecalis [3]) [µM] | MIC (Staphylococcus aureus [4]) [µM] | MBC (Enterococcus faecalis [5]) [µM] | MBC (Staphylococcus aureus [6]) [µM] | MBC (Escherichia coli [7]) [µM] | MBC (Pseudomonas aeruginosa [8]) [µM] | Time (Staphylococcus aureus [9]) [h] | MIC (Pseudomonas aeruginosa [1]; Boston 41501 ATCC 27853, 72 h) [µM] | MIC (Escherichia coli [2]; ATCC 25922, 72 h) [µM] | MIC (Enterococcus faecalis [3]; ATCC 29212, 72 h) [µM] | MIC (Staphylococcus aureus [4]; ATCC 29213, 72 h) [µM] | Time (Enterococcus faecalis [10]) [h] | Time (Escherichia coli [11]) [h] | Activity (Enterococcus faecalis [10]) | Activity (Staphylococcus aureus [9]) | Activity (Escherichia coli [11])
N,N,N-trimethylhexadecan-1-aminium bromide | > 500 | 63 | 4 | 4 | 4 | 4 | 63 | > 500 |  |  |  |  |  |  |  |  |  | 
CCCCCCCCCCCCCCCCOc1cc(C[N+](C)(C)C)cc(C[N+](C)(C)C)c1.[Br-].[Br-] |  |  |  |  | 31 | 8 | 63 | 125 | 0.25 | 125 | 63 | 31 | 8 | 0.25 | 0.25 |  |  | 
CCCCCCCCCCCC[N+](C)(C)C |  |  |  |  | 125 | 63 | 250 | > 500 |  | > 500 | 250 | 125 | 63 |  |  |  |  | 
CCCCCCCCCCCCCCOc1cccc(C[N+](C)(C)C)c1C[N+](C)(C)C.[Br-].[Br-] |  |  |  |  | 31 | 6 | 63 | 125 | 1 | 125 | 63 | 31 | 6 | 24 | 0.5 |  |  | 
CCCCCCCCCCCCCCCCCCOc1cc(C[N+](C)(C)C)ccc1C[N+](C)(C)C.[Br-].[Br-] |  |  |  |  | 31 | 16 | 63 | 250 | 0.25 | 250 | 63 | 31 | 16 | 0.25 | 0.5 |  |  | 
CCCCCCCCCCCCCCCCOc1cc(C[N+](C)(C)C)ccc1C[N+](C)(C)C.[Br-].[Br-] |  |  |  |  | 50 | 16 | 63 | 125 | 24 | 125 | 63 | 50 | 16 |  | 2 | inactive |  | 
CCCCCCCCCCOc1cc(C[N+](C)(C)C)ccc1C[N+](C)(C)C |  |  |  |  | 500 | 250 | > 500 | > 500 |  | > 500 | > 500 | 500 | 250 |  |  | inactive | inactive | inactive
CCCCCCCCCCCCOc1cc(C[N+](C)(C)C)ccc1C[N+](C)(C)C |  |  |  |  | 125 | 31 | 500 | > 500 |  | > 500 | 500 | 125 | 31 |  |  | inactive | inactive | inactive
CCCCCCCCCCCCCCOc1ccc(C[N+](C)(C)C)cc1C[N+](C)(C)C.[Br-].[Br-] |  |  |  |  | 16 | 6 | 31 | 125 | 1 | 125 | 31 | 16 | 6 | 2 | 1 |  |  | 
CCCCCCCCCCCCOS(=O)(=O)[O-].[Na+] [SODIUM LAURYL SULFATE] |  |  |  |  | 500 | 250 | > 500 | > 500 |  | > 500 | > 500 | 500 | 250 |  |  |  |  | 
CCCCCCCCCCCCCCOc1ccc(C[N+](C)(C)C)cc1.[Br-] |  |  |  |  | 16 | 6 | > 500 | > 500 | 0.25 | > 500 | > 500 | 16 | 6 | 0.25 |  |  |  | inactive
CCCCCCCCCCCCCCOc1cc(C[N+](C)(C)C)ccc1C[N+](C)(C)C.[Br-].[Br-] |  |  |  |  | 31 | 16 | 63 | 250 | 48 | 250 | 63 | 31 | 16 | 48 | 72 |  |  | 
CCCCCCCCCCOc1ccc(C[N+](C)(C)C)cc1.[Br-] |  |  |  |  | 16 | 8 | 63 | 250 | 0.5 | 250 | 63 | 16 | 8 | 0.5 | 0.5 |  |  | 
CCCCCCCCCCCCCCOc1c(C[N+](C)(C)C)cccc1C[N+](C)(C)C.[Br-].[Br-] |  |  |  |  | 50 | 16 | 125 | 500 | 48 | 500 | 125 | 50 | 16 |  |  | inactive |  | inactive
CCCCCCCCCCCCCCOc1cc(C[N+](C)(C)C)cc(C[N+](C)(C)C)c1.[Br-].[Br-] |  |  |  |  | 31 | 4 | 31 | 63 | 0.25 | 63 | 31 | 31 | 4 | 0.25 | 1 |  |  | 
